Data set [1] addresses Neuropilin-1 (Rattus norvegicus) (UniProt Q9QWJ9). The data set is described as follows: Inhibition of human biotinylated VEGF-A165 binding to Fc-tagged recombinant rat NRP1 receptor at 0.3 uM after 2 hrs by colorimetric analysis relative to control.
Data set [2] concerns the target T1, Neuropilin-1 (Homo sapiens, UniProt O14786). The data set is described as follows: Inhibition of human biotinylated VEGF-A165 binding to recombinant human NRP1 receptor at 10 uM after 2 hrs by chemiluminescence analysis relative to control. The method in brief:
(§1)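 Wells coated overnight at 4 °C with recombinant human NRP-1 (200 ng/well), blocked with 0.5% BSA/PBS. Peptide in PBS and biotinylated human VEGF-A165 (400 ng/mL, in PBS with 4 µg/mL heparin) incubated 2 h at room temperature. Detection by streptavidin-HRP and luminol chemiluminescence. Controls: ligand only (positive) and uncoated wells (negative). % inhibition calculated from these. IC50 by nonlinear regression.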

Data set [3] deals with Neuropilin-1 (Rattus norvegicus) (UniProt Q9QWJ9). Put plainly: Inhibition of human biotinylated VEGF-A165 binding to Fc-tagged recombinant rat NRP1 receptor at 10 uM after 2 hrs by colorimetric analysis relative to control.
In data set [4] the target is T1, Neuropilin-1. Put plainly: Inhibition of human biotinylated VEGF-A165 binding to recombinant human NRP1 receptor at 50 uM after 2 hrs by chemiluminescence analysis relative to control. The method in brief: as §1
The target of data set [5] is Neuropilin-1 (Rattus norvegicus, UniProt Q9QWJ9). Put plainly: Inhibition of human biotinylated VEGF-A165 binding to Fc-tagged recombinant rat NRP1 receptor after 2 hrs by colorimetric analysis.
Data set [6] has as its target T1, Neuropilin-1. Put plainly: Inhibition of human biotinylated VEGF-A165 binding to recombinant human NRP1 receptor at 100 uM after 2 hrs by chemiluminescence analysis relative to control. The method in brief:
as §1

Data set [7] addresses Neuropilin-1 (Rattus norvegicus) (UniProt Q9QWJ9). The data set is described as follows: Inhibition of human biotinylated VEGF-A165 binding to Fc-tagged recombinant rat NRP1 receptor at 3 uM after 2 hrs by colorimetric analysis relative to control.
The target of data set [8] is T1, Neuropilin-1. Put plainly: Inhibition of human biotinylated VEGF-A165 binding to recombinant human NRP1 receptor at 25 uM after 2 hrs by chemiluminescence analysis relative to control. The method in brief:
as §1

Data set [9] deals with Neuropilin-1 (Rattus norvegicus) (UniProt Q9QWJ9). Put plainly: Inhibition of human biotinylated VEGF-A165 binding to Fc-tagged recombinant rat NRP1 receptor at 1 uM after 2 hrs by colorimetric analysis relative to control.
In data set [10] the target is T1, Neuropilin-1. Put plainly: Inhibition of human biotinylated VEGF-A165 binding to recombinant human NRP1 receptor after 2 hrs by chemiluminescence analysis. The method in brief: as §1
Data set [11] addresses T1, Neuropilin-1. The data set is described as follows: Inhibition of human biotinylated VEGF-A165 binding to recombinant human NRP1 receptor at 1 uM after 2 hrs by chemiluminescence analysis relative to control. The method in brief:
as §1

The target in data set [12] is T1, Neuropilin-1. Put plainly: Inhibition of human biotinylated VEGF-A165 binding to recombinant human NRP1 receptor at 5 uM after 2 hrs by chemiluminescence analysis relative to control. The method in brief: as §1
Data set [13] concerns the target Neuropilin-1 (Rattus norvegicus) (UniProt Q9QWJ9). Put plainly: Inhibition of human biotinylated VEGF-A165 binding to Fc-tagged recombinant rat NRP1 receptor at 0.1 uM after 2 hrs by colorimetric analysis relative to control.
For data set [14], the target named is T1, Neuropilin-1. The data set is described as follows: Inhibition of human biotinylated VEGF-A165 binding to recombinant human NRP1 receptor at 2.5 uM after 2 hrs by chemiluminescence analysis relative to control. The method in brief:
as §1

A short description of data set [15]: Half life in human plasma at 1 umol/ml up to 96 hrs by RP-HPLC and LC/MS analysis. Format: ADME, cell-free. The method in brief: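 Citrate plasma pooled from four healthy donors, stored at –80 °C, preactivated 20 min at 37 °C with shaking. Aqueous peptide stock diluted into plasma to ~1 µmol/mL final and incubated 0–96 h. Aliquots quenched with equal volume 98% ethanol, centrifuged, supernatant lyophilized, reconstituted in water, analysed by RP-HPLC (LC-MS for selected samples). Half-life obtained by nonlinear regression.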

Square brackets hold non-standard residues; d marks the D form. Peptide text beside a SMILES is read from it. Oic = O=C(O)[C@@H]1C[C@@H]2CCCC[C@@H]2N1; Hyp = O=C(O)[C@@H]1C[C@@H](O)CN1; Pip(4-aza) = O=C(O)[C@@H]1CNCCN1; hArg = N=C(N)NCCCC[C@H](N)C(=O)O; Tic = O=C(O)[C@@H]1Cc2ccccc2CN1; ΔPro = O=C(O)[C@@H]1C=CCN1; Aze = O=C(O)[C@@H]1CCN1; Dab = NCC[C@H](N)C(=O)O A value given as a limit tells only on which side of the number the result lay.

T1 sequence (O14786 whole entry): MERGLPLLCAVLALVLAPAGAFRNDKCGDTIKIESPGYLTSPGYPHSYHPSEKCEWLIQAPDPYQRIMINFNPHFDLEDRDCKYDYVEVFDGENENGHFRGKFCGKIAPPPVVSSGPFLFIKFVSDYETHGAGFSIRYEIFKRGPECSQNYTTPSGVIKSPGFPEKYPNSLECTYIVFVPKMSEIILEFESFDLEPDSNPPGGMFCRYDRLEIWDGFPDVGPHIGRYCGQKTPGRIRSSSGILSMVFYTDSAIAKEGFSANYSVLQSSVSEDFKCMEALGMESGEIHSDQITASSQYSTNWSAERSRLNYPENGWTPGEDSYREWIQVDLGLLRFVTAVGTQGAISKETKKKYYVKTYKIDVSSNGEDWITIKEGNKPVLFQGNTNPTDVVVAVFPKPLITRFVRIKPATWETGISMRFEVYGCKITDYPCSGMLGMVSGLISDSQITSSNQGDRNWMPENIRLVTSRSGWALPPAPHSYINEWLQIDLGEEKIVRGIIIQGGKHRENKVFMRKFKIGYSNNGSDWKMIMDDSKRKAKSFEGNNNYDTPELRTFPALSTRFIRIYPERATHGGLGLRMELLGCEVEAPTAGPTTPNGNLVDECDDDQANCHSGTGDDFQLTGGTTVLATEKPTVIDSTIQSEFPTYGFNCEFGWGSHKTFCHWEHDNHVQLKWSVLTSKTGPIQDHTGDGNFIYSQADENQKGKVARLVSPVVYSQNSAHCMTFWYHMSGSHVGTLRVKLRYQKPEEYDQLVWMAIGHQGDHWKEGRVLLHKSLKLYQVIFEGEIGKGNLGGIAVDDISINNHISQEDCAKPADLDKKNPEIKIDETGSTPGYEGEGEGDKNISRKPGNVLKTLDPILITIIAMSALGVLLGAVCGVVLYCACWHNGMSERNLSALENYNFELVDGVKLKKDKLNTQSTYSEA

In the case of `N=C(N)NCCCC[C@H](N)C(=O)NCCCC[C@H](N)C(=O)N1CCC[C@H]1C(=O)N1CCC[C@H]1C(=O)N[C@@H](CCCNC(=N)N)C(=O)O` (H-K(hArg)PPR-OH), the inhibition came to 4.7% in data set [1]; 37.1% in data set [2]; 92.2% in data set [3]; 67.9% in [4]; 77% in [6]; 79% in [7]. Further, the inhibition in data set [8] turned out to be 54.1%; in data set [9] it was 41.4%. Moreover, the IC50 in data set [5] worked out at 1 µM; in data set [10] (read-out: IC50) it was 20.9 µM.
Turning to `N=C(N)NCCCC[C@H](N)C(=O)NCCCC[C@H](N)C(=O)N1CC[C@H]1C(=O)N1CC[C@H]1C(=O)N[C@@H](CCCNC(=N)N)C(=O)O` (H-K(hArg)[Aze][Aze]R-OH), the inhibition in [2] was 30%; in data set [4] it was 53.6%; in [6], 59.9%; in data set [8] it was 41.9%. In [10] (read-out: IC50), the IC50 was determined as 48.6 µM.
As for `N=C(N)NCCCC[C@H](N)C(=O)NCCCC[C@H](N)C(=O)N[C@@H](CCN)C(=O)N1CCC[C@H]1C(=O)N[C@@H](CCCNC(=N)N)C(=O)O` (H-K(hArg)[Dab]PR-OH), the inhibition in data set [11] was 13.8%; in [1] it was 59.6%; in [2], 58.6%; in [3], 99.6%; in [12] it was 43.7%; in [4] it was 76.6%. Also, the inhibition in data set [6] was 79.8%; in data set [7] it was 92.8%; in data set [13], 35.8%; in data set [14], 31.4%; in data set [8], 70.4%; in data set [9], 83.7%. In addition, the IC50 in data set [5] came to 0.2 µM; in data set [10] (read-out: IC50), 8.9 µM.
On to `N=C(N)NCCCC[C@H](N)C(=O)NCCCC[C@H](N)C(=O)N[C@@H](CCN)C(=O)N1CC[C@H]1C(=O)N[C@@H](CCCNC(=N)N)C(=O)O` (H-K(hArg)[Dab][Aze]R-OH), for which the inhibition in data set [11] came out at 7.7%; in data set [2], 49.6%; in data set [12] it was 30.1%; in data set [4], 75.8%; in data set [6] it was 78.8%; in data set [14], 12.9%. In addition, the inhibition in [8] was found to be 69.1%. The IC50 was 11.7 µM in data set [10] (read-out: IC50) and 10.7 µM in data set [10] (read-out: pIC50 (converted)).
Consider `N=C(N)NCCCC[C@H](N)C(=O)NCCCC[C@H](N)C(=O)N[C@@H](CCN)C(=O)N1C[C@H](O)C[C@H]1C(=O)N[C@@H](CCCNC(=N)N)C(=O)O` (H-K(hArg)[Dab][Hyp]R-OH), for which the inhibition in data set [11] stood at 22.5%; in data set [2] it was 54.3%; in data set [12], 36%; in data set [4], 76%; in data set [6] it was 78.6%; in data set [14] it was 22.3%. For the same compound, in [8], the inhibition was found to be 67.3%. The IC50 in data set [10] (read-out: IC50) amounted to 9.2 µM.
Turning to `N=C(N)NCCCC[C@H](N)C(=O)NCCCC[C@H](N)C(=O)N[C@@H](CCN)C(=O)N1[C@H](C(=O)N[C@@H](CCCNC(=N)N)C(=O)O)C[C@@H]2CCCC[C@@H]21` (H-K(hArg)[Dab][Oic]R-OH), the inhibition in data set [11] turned out to be 37.7%; in data set [2], 63.4%; in data set [12], 52.3%; in [4], 79.5%; in data set [6], 83%; in [14], 50.9%. The inhibition in data set [8] was determined as 77.7%. In [15], the half-life at 1000 µM is 54.9 h. The IC50 in data set [10] (read-out: IC50) turned out to be 2.3 µM.
Take `N=C(N)NCCCC[C@H](N)C(=O)NCCCC[C@H](N)C(=O)N[C@@H](CCN)C(=O)N1CCNC[C@H]1C(=O)N[C@@H](CCCNC(=N)N)C(=O)O` (H-K(hArg)[Dab][Pip(4-aza)]R-OH): the inhibition in data set [2] is 20.8%; in data set [4], 46%; in data set [6], 51.8%; in data set [8] it was 34.8%. Moreover, in [10] (read-out: IC50), the IC50 was 80.5 µM.
The matching figures for `N=C(N)NCCCC[C@H](N)C(=O)NCCCC[C@H](N)C(=O)N[C@@H](CCN)C(=O)N1Cc2ccccc2C[C@H]1C(=O)N[C@@H](CCCNC(=N)N)C(=O)O` (H-K(hArg)[Dab][Tic]R-OH): 31.5%, 17.2%, 0%, 35% and greater than 100 µM.
Regarding `N=C(N)NCCCC[C@H](N)C(=O)NCCCC[C@H](N)C(=O)N[C@@H](CCN)C(=O)N1CC=C[C@H]1C(=O)N[C@@H](CCCNC(=N)N)C(=O)O` (H-K(hArg)[Dab][ΔPro]R-OH), the inhibition in data set [11] is 29.9%; in [2] it was 70.7%; in [12] it was 58%; in data set [4], 84.4%; in [6] it was 87.1%; in data set [14] it was 44.8%. Also, in [8], the inhibition came out at 78.1%. Further, the half-life at 1000 µM in data set [15] was 51.1 h. Besides, in data set [10] (read-out: IC50), the IC50 came to 4.3 µM.
For `N=C(N)NCCCC[C@H](N)C(=O)NCCCC[C@H](N)C(=O)N1C[C@H](O)C[C@H]1C(=O)N1C[C@H](O)C[C@H]1C(=O)N[C@@H](CCCNC(=N)N)C(=O)O` (H-K(hArg)[Hyp][Hyp]R-OH), the inhibition in data set [2] was determined as 36.7%; in [4], 63.1%; in data set [6], 71.7%; in data set [8], 56.8%. Besides, the IC50 in [10] (read-out: IC50) is 21.3 µM.
For `N=C(N)NCCCC[C@H](N)C(=O)NCCCC[C@H](N)C(=O)N1[C@H](C(=O)N2[C@H](C(=O)N[C@@H](CCCNC(=N)N)C(=O)O)C[C@@H]3CCCC[C@@H]32)C[C@@H]2CCCC[C@@H]21` (H-K(hArg)[Oic][Oic]R-OH), the inhibition was 32.9% in data set [11]; 53.4% in [2]; 47.8% in [12]; 77.6% in data set [4]; 83.6% in [6]; 42.1% in data set [14]. In data set [8], the inhibition is 68.2%. In addition, in [10] (read-out: IC50), the IC50 amounted to 7.2 µM.
Take `N=C(N)NCCCC[C@H](N)C(=O)NCCCC[C@H](N)C(=O)N1CCNC[C@H]1C(=O)N1CCNC[C@H]1C(=O)N[C@@H](CCCNC(=N)N)C(=O)O` (H-K(hArg)[Pip(4-aza)][Pip(4-aza)]R-OH): the inhibition in data set [2] worked out at 45%; in data set [4] it was 63.3%; in [6] it was 70.8%; in data set [8], 58.7%. Further, the IC50 in data set [10] (read-out: IC50) is 16 µM.
The matching figures for `N=C(N)NCCCC[C@H](N)C(=O)NCCCC[C@H](N)C(=O)N1Cc2ccccc2C[C@H]1C(=O)N1Cc2ccccc2C[C@H]1C(=O)N[C@@H](CCCNC(=N)N)C(=O)O` (H-K(hArg)[Tic][Tic]R-OH): 24.7%, 40.7%, 45.2%, 31.4% and greater than 100 µM.
The matching figures for `N=C(N)NCCCC[C@H](N)C(=O)NCCCC[C@H](N)C(=O)N1CC=C[C@H]1C(=O)N1CC=C[C@H]1C(=O)N[C@@H](CCCNC(=N)N)C(=O)O` (H-K(hArg)[ΔPro][ΔPro]R-OH): 45.4%, 72.2%, 79.3%, 61.3% and 14 µM.
With H-ATWLPPR-OH, the inhibition amounted to 30.8% in [2], 43.8% in [4], 58.2% in data set [6] and 35% in data set [8]. Also, the figures for the IC50 in [10] (read-out: IC50) and in data set [10] (read-out: pIC50 (converted)) were 84.1 µM and 83.2 µM, respectively.
